Measurements published in ChEMBL document CHEMBL1154485, “Novel 2-aryl-naphtho[1,2-d]oxazole derivatives as potential PTP-1B inhibitors showing antihyperglycemic activities” (Eur J Med Chem, 2009).

Key:
Rattus norvegicus [1] = experiment: Antihyperglycemic activity against sucrose-loaded Charles-Foster Wistar albino rat assessed as reduction in blood glucose at 100 mg/kg, po administered 30 mins before sucrose challenge relative to control; format: functional; parameters: scale not given: the % may be the effect or the level left
How it was run: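 Male Charles Foster/Wistar rats, 160 ± 20 g, fasted 16 h, selected at 60e80 mg/dl glucose, groups of 5-6. Compound given orally at 100 mg/kg in 1.0% gum acacia; sucrose 10.0 g/kg orally 30 min later. Glucose read by glucometer at 30-120 min. Percent activity derived from AUC versus vehicle.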

Rattus norvegicus [2] = experiment: Antihyperglycemic activity against sucrose-challenged streptozotocin-induced fasted Sprague-Dawley rat assessed as reduction in blood glucose at 100 mg/kg, po administered 30 mins before sucrose challenge measured after 24 hrs post sucrose dose relative to control; format: functional; parameters: scale not given: the % may be the effect or the level left
How it was run: (§1)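 Male Sprague Dawley rats, 160 ± 20 g, overnight fasted, given streptozotocin 45 mg/kg i.p. in citrate buffer pH 4.5. Rats at 144-270 mg/dl glucose after 48 h were used, 5-6 per group. Oral dose 100 mg/kg in 1.0% gum acacia, sucrose 2.5 g/kg 30 min later. Glucose read at 30-300 min and 24 h. Activity derived from AUC versus control.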

[3] = target: T1, Tyrosine-protein phosphatase non-receptor type 1 (Homo sapiens, UniProt P18031); experiment: Inhibition of PTP1B assessed as residual enzyme activity in presence of Triton X-100
T1 sequence (P18031 whole entry): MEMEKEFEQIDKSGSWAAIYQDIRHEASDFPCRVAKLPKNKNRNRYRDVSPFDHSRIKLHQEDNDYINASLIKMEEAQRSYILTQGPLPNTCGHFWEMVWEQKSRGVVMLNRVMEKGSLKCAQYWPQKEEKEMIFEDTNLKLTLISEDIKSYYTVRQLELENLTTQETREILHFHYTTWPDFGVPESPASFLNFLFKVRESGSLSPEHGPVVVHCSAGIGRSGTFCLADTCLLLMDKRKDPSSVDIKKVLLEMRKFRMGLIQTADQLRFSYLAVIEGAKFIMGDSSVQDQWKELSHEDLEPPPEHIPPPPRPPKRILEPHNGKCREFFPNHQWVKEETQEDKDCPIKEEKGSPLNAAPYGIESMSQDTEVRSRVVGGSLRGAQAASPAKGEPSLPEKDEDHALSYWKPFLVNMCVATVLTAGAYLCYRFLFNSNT
How it was run: (§2)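 PTP-1B pre-incubated 10 min with compound, with or without 0.01% Triton X-100. Reaction: 10 mM pNPP in 50 mM HEPES pH 7.0 with 1 mM DTT and 2 mM EDTA, 30 min at 37 °C. Stopped with 0.1 N NaOH, p-nitrophenolate read at 410 nm (ε 1.78×10⁴ M⁻¹cm⁻¹). Single-concentration screen was the mean of three independent sets. Sodium orthovanadate served as standard.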

[4] = target: T1, Tyrosine-protein phosphatase non-receptor type 1; experiment: Inhibition of PTP1B assessed as residual enzyme activity; how it was run: as §2
Mus musculus [5] = organism: Mus musculus; experiment: Antihyperglycemic activity against C57BL/KsBom db/db type 2 diabetic mouse model assessed as decrease in postprandial blood glucose level on day 3 by OGTT relative to control; format: functional; parameters: concentration or dose not given beside the values
Rattus norvegicus [6] = experiment: Antihyperglycemic activity against sucrose-challenged streptozotocin-induced fasted Sprague-Dawley rat assessed as reduction in blood glucose at 100 mg/kg, po administered 30 mins before sucrose challenge measured after 5 hrs post sucrose dose relative to control; format: functional; parameters: scale not given: the % may be the effect or the level left; how it was run: as §1
Mus musculus [7] = organism: Mus musculus; experiment: Antihyperglycemic activity against C57BL/KsBom db/db type 2 diabetic mouse model assessed as decrease in postprandial blood glucose level on day 10 by OGTT relative to control; format: functional; parameters: scale not given: the % may be the effect or the level left
How it was run: (§3)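 Male and female C57BL/KsBom-db mice, 12e18 weeks, 40e50 g, ten used, vehicle 1.0% gum acacia. Day 6 postprandial protocol: glucose read at -0.5 and 0 h, then at 1, 2, 3, 4 and 6 h after dosing. Day 10 OGTT: overnight fast, drug given at -30 min, glucose 3 g/kg at 0 min, glucose read at 30-120 min.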

Mus musculus [8] = experiment: Antidyslipidemic activity in C57BL/KsBom db/db diabetic mouse assessed as reduction in plasma triglyceride level at 100 mg/kg, po; format: functional; parameters: scale not given: the % may be the effect or the level left
How it was run: (§4)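 Male and female C57BL/KsBom-db mice, 12e18 weeks, 40e50 g, ten per experiment, housed by sex at 23 °C on a 12/12 h cycle. Test drug given orally at 100 mg/kg in gum acacia (1.0%); vehicle controls received gum acacia only. Dosing ran 10 days. Effects on triglyceride, cholesterol and HDL are reported as % change.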

Mus musculus [9] = experiment: Antidyslipidemic activity in C57BL/KsBom db/db diabetic mouse assessed as increase in high-density lipoprotein cholesterol level at 100 mg/kg, po; format: functional; how it was run: as §4
Mus musculus [10] = organism: Mus musculus; experiment: Antihyperglycemic activity against C57BL/KsBom db/db type 2 diabetic mouse model assessed as decrease in postprandial blood glucose level on day 6 by OGTT relative to control; format: functional; parameters: scale not given: the % may be the effect or the level left; how it was run: as §3
Mus musculus [11] = experiment: Antidyslipidemic activity in C57BL/KsBom db/db diabetic mouse assessed as reduction in plasma cholesterol level at 100 mg/kg, po; format: functional; parameters: scale not given: the % may be the effect or the level left; how it was run: as §4

IC50 [3] [µM]	Ki [3] [µM]	IC50 [4] [µM]	Ki [4] [µM]	SMILES	Activity (Rattus norvegicus [1]) [%]	Activity (Rattus norvegicus [2]) [%]	Activity (Mus musculus [5]) [%]	Activity (Rattus norvegicus [6]) [%]	also measured
				O=C(O)CCCOc1ccc(-c2nc3c(ccc4ccccc43)o2)cc1	5.8				
3.52	36.3	3.5	34.1	CN(C)CCCOc1ccc(-c2nc3c(ccc4ccccc43)o2)cc1	25.2	20.3	16.7	15.6	
1.86	27.1	1.9	27.5	c1ccc2c(c1)ccc1oc(-c3ccc(OCCN4CCCCC4)cc3)nc12	26.9	15.7	10.4	16.4	
				CC(=O)Oc1ccc(-c2nc3c(ccc4ccccc43)o2)cc1	16.8				
				c1ccc2c(c1)ccc1oc(-c3ccc(OCCCN4CCCCC4)cc3)nc12	25	11.2		13.4	
				COc1ccc(NCCCOc2ccc(-c3nc4c(ccc5ccccc54)o3)cc2)cc1	11.8				
				Oc1ccc(-c2nc3c(ccc4ccccc43)o2)cc1	10.8				
				CCCCCCCCNCCCOc1ccc(-c2nc3c(ccc4ccccc43)o2)cc1	15				
				CCOC(=O)CCCOc1ccc(-c2nc3c(ccc4ccccc43)o2)cc1	9.5				
2.52	41	2.5	44.4	CCCCN(C)CCOc1ccc(-c2nc3c(ccc4ccccc43)o2)cc1	35.3	18.7	22.3	17.4	Activity (Mus musculus [7]): 24.1%; Activity (Mus musculus [8]): 7.5%; Activity (Mus musculus [9]): 1.3%; Activity (Mus musculus [10]): 22.4%; Activity (Mus musculus [11]): 12.2%
				Cc1ccc(NCCCOc2ccc(-c3nc4c(ccc5ccccc54)o3)cc2)cc1	17.2	15.2		14.6	
				Cc1ccc(S(=O)(=O)NC(=O)NN2CC3CCCC3C2)cc1 (configuration not stated) [GLICLAZIDE]	44.8		17.4	27.7	
				O=C(O)COc1ccc(-c2nc3c(ccc4ccccc43)o2)cc1	4.6				
3.56	28.7	3.51	25.1	CN(C)CCOc1ccc(-c2nc3c(ccc4ccccc43)o2)cc1	35.9	25.7	18.9	27.9	Activity (Mus musculus [7]): 23.6%; Activity (Mus musculus [8]): 10.5%; Activity (Mus musculus [9]): 3%; Activity (Mus musculus [10]): 21.4%; Activity (Mus musculus [11]): 17.6%
3.36	41	3.4	40.5	CCN(CC)CCCOc1ccc(-c2nc3c(ccc4ccccc43)o2)cc1	20.5	13.6	10.8	11.5	
				c1ccc2c(c1)ccc1oc(-c3ccc(OCCCN4CCCC4)cc3)nc12	17.2	12.9		12.6	
				CCCCN(C)CCCOc1ccc(-c2nc3c(ccc4ccccc43)o2)cc1	14.7	9.2		7.8	
				CCOC(=O)COc1ccc(-c2nc3c(ccc4ccccc43)o2)cc1	11.4				
				CN(C)C(=N)NC(=N)N [METFORMIN]	12.9	20.2	11.2		
4.55	35.5	4.6	35	CCN(CC)CCOc1ccc(-c2nc3c(ccc4ccccc43)o2)cc1	21.7	9.7		11.4	
				COc1ccc(Cl)cc1C(=O)NCCc1ccc(S(=O)(=O)NC(=O)NC2CCCCC2)cc1 [GLYBURIDE]	33.9		13.6	32.8	
5.7	37	5.71	34.2	c1ccc2c(c1)ccc1oc(-c3ccc(OCCN4CCCC4)cc3)nc12	8.7				
				ClCCCOc1ccc(-c2nc3c(ccc4ccccc43)o2)cc1	7.4				
